Here are results for four compounds from PubChem BioAssay AID504830 (Southern Research Specialized Biocontainment Screening …, 2011).

The assay deals with HEp-2 cells, RSV plaque reduction, virus titer. In words: RSV titer reduction by inhibitors, cell-based, plaque reduction (AID 504830). Conditions: at 25 µM; stronger effect = lower value. Summed up: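 Signal: HEp-2 plaque titration, 1% Avicel overlay, six days, neutral red stain / Assay system: RSV Long-infected HEp-2 cells / Timing: 48 h compound exposure at 37 °C after infection / Reagent: RSV Long strain at MOI 0.1, 2 h infection / Doses: post-infection compound, 0.5% DMSO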

For `Cc1ccc(NC(=O)C2CCCN2S(=O)(=O)c2cccc3cccnc23)c(C)c1` (centres undefined), the log virus titer change was -2.1. In the case of `Cc1ccc(NC(=O)[C@@H]2CCCN2S(=O)(=O)c2cccc3cccnc23)c(C)c1`, the log virus titer change was -1. The same measure for `Cc1ccc(C)c(NC(=O)[C@@H]2CCCN2S(=O)(=O)c2cccc3cccnc23)c1`: -2; for `COc1ccc(C)c(NC(=O)[C@@H]2CCCN2S(=O)(=O)c2cccc3cccnc23)c1`: -1.
